Assay results published in ChEMBL document CHEMBL3774321, “Systematic diversification of benzylidene heterocycles yields novel inhibitor scaffolds selective for Dyrk1A, Clk1 and CK2” (Eur J Med Chem, 2016).
One block for each compound: values may come before it. The source made the active and inactive calls. The calls are words filed in the database; no cut-off is given here.

Key:
[1] = system: Plasma; assay: Metabolic stability in rat plasma assessed as drug degradation at 1 uM after 120 mins by LC-MS/MS analysis; type: ADME, cell-free; settings: 2 h
How it was run: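 Compound (1 µM) in pooled heparinised rat plasma at 37 °C, sampled at 0, 5, 15, 30, 60 and 120 min. Reaction stopped with 5 volumes of cold acetonitrile containing internal standard. Remaining compound was measured by LC-MS/MS; means of two experiments.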

[2] = molecular target: T1, Serine/threonine-protein kinase pim-1 (Homo sapiens, UniProt P11309); assay: Inhibition of PIM1 (unknown origin) at 5 uM relative to control
T1 sequence (P11309 whole entry, looked up): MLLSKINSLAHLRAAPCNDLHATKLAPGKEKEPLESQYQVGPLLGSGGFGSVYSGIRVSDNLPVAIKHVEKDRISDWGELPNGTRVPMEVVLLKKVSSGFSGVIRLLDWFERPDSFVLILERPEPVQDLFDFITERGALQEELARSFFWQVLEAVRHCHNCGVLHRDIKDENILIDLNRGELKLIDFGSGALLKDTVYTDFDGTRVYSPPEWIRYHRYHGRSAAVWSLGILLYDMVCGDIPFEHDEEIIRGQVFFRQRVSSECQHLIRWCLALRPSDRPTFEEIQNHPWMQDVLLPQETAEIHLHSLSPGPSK

[3] = molecular target: BDNF/NT-3 growth factors receptor (Homo sapiens) (UniProt Q16620); assay: Inhibition of recombinant human His-tagged NTRK2 expressed in baculovirus expression system at 1 uM by lantha screen kinase binding assay relative to control
How it was run: (§1)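 Binding-displacement format: the compound competes with an Alexa Fluor-conjugated tracer for binding to the kinase ATP site, rather than a peptide phosphorylation read-out.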

[4] = molecular target: Serine/threonine-protein kinase D2 (Homo sapiens) (UniProt Q9BZL6); assay: Inhibition of full length recombinant human GST-tagged PRKD2 expressed in baculovirus expression system at 1 uM by lantha screen kinase binding assay relative to control
[5] = molecular target: T1, Serine/threonine-protein kinase pim-1; assay: Inhibition of PIM1 (unknown origin) at 1 uM relative to control
How it was run: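 Single-point screen at 1 μM compound. Percent inhibition is the mean of two separate measurements, each run in duplicate.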

[6] = molecular target: Mitogen-activated protein kinase kinase kinase 9 (Homo sapiens) (UniProt P80192); assay: Inhibition of recombinant human GST-tagged MAP3K9 expressed in baculovirus expression system at 1 uM by lantha screen kinase binding assay relative to control; how it was run: as §1
Chain of Mitogen-activated protein kinase kinase kinase 9 (Homo sapiens) (P80192 whole entry, looked up): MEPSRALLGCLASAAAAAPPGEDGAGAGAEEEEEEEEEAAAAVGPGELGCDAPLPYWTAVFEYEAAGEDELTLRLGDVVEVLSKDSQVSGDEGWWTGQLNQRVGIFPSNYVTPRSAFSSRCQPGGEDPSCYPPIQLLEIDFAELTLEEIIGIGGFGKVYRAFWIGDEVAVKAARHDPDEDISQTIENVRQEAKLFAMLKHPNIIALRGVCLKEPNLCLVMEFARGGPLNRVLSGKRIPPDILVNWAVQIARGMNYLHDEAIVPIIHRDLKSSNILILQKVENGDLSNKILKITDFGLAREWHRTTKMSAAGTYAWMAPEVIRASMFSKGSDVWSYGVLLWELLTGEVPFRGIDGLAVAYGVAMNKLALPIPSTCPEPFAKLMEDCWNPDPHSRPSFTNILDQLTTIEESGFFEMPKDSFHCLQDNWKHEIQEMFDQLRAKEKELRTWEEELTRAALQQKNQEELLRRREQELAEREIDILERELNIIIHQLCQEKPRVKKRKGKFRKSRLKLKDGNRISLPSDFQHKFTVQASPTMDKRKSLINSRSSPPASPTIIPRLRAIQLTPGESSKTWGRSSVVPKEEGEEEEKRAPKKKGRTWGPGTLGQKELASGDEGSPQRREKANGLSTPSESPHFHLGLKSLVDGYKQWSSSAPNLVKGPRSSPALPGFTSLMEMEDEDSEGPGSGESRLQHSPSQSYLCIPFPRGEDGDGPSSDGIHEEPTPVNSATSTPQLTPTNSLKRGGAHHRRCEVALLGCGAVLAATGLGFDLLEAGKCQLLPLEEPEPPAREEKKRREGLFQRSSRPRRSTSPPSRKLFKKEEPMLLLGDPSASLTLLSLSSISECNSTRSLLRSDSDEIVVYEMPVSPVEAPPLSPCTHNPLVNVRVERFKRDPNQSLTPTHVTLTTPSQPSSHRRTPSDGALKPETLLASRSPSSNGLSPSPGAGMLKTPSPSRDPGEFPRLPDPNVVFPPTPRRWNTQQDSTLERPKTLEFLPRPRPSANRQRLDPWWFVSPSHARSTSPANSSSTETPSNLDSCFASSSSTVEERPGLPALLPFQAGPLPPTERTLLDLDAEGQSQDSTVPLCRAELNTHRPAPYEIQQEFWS

[7] = molecular target: Glycogen synthase kinase-3 beta (Homo sapiens) (UniProt P49841); assay: Inhibition of full length recombinant human His-tagged GSK3beta expressed in baculovirus expression system at 1 uM by lantha screen kinase binding assay relative to control; how it was run: as §1
Chain of Glycogen synthase kinase-3 beta (Homo sapiens) (P49841 whole entry, looked up): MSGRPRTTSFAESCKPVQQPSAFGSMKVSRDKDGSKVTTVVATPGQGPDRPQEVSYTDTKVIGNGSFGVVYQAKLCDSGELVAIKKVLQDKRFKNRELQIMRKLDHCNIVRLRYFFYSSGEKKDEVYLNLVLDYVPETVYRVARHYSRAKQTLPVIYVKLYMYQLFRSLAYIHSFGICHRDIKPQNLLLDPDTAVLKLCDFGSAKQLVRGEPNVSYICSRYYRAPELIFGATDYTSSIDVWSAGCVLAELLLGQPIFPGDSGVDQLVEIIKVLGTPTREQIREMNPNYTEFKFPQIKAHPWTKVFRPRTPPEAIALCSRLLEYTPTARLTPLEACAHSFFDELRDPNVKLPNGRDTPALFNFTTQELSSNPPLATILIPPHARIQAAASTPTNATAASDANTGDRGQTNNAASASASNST

[8] = molecular target: Dual specificity tyrosine-phosphorylation-regulated kinase 3 (Homo sapiens) (UniProt O43781); assay: Inhibition of full length recombinant human GST-tagged DYRK3 expressed in baculovirus expression system at 1 uM by lantha screen kinase binding assay relative to control
[9] = molecular target: Dual specificity protein kinase CLK4 (Homo sapiens, UniProt Q9HAZ1); settings: 1 uM
[10] = molecular target: Mitogen-activated protein kinase 14 (Homo sapiens) (UniProt Q16539); assay: Inhibition of full length recombinant human GST-tagged MAPK14 expressed in Escherichia coli at 1 uM by lantha screen kinase binding assay relative to control
[11] = molecular target: Dual specificity protein kinase CLK3 (Homo sapiens, UniProt P49761); assay: Inhibition of recombinant human GST-tagged CLK3 expressed in baculovirus expression system at 1 uM by lantha screen kinase binding assay relative to control; how it was run: as §1
[12] = molecular target: T2, Cyclin-dependent kinase 5/CDK5 activator 1 (Homo sapiens) (UniProt Q00535+Q15078); assay: Inhibition of full length recombinant human GST-tagged, His-tagged CDK5/p25 expressed in baculovirus expression system at 1 uM by lantha screen kinase binding assay
T2 sequence (Q00535 whole entry): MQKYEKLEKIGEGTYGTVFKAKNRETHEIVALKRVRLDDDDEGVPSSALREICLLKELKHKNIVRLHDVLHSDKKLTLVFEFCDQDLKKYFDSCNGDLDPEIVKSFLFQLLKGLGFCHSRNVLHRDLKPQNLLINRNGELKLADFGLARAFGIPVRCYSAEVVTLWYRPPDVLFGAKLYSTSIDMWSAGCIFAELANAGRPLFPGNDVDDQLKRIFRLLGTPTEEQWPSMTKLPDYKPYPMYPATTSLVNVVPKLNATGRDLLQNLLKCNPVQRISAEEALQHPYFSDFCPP
T2 sequence (Q15078 99-307 partner limits assumed): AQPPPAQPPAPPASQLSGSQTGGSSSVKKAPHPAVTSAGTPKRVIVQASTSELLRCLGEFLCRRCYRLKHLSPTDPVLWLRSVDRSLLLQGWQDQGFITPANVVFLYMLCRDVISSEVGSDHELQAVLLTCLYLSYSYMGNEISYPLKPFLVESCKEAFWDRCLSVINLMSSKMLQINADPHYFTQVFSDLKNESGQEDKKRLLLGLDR

[13] = molecular target: T3, Myosin light chain kinase 2, skeletal/cardiac muscle (Homo sapiens, UniProt Q9H1R3); assay: Inhibition of full length recombinant human N-terminal GST-tagged skeletal MYLK2 expressed in baculovirus expression system at 1 uM by lantha screen kinase binding assay relative to control; how it was run: as §1
T3 sequence (Q9H1R3 whole entry, canonical isoform): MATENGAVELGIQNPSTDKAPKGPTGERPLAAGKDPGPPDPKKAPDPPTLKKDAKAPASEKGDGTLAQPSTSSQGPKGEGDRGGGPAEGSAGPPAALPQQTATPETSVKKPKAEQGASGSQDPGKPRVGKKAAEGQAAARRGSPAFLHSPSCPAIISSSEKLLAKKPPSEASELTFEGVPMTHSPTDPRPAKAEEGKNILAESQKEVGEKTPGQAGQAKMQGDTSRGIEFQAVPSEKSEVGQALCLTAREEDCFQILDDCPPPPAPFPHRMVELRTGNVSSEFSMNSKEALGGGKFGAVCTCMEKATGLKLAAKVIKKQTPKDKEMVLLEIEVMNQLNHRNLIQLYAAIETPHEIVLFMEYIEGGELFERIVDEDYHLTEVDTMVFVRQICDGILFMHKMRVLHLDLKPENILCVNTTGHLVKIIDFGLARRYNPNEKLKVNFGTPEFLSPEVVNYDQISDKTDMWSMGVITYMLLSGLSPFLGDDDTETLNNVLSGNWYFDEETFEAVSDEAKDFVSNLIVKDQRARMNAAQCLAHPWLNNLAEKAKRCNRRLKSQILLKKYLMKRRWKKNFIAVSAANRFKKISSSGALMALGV

[14] = molecular target: Casein kinase I isoform gamma-2 (Homo sapiens) (UniProt P78368); assay: Inhibition of full length recombinant human His-tagged CSNK1G2 expressed in baculovirus expression system at 1 uM by lantha screen kinase binding assay relative to control
Chain of Casein kinase I isoform gamma-2 (Homo sapiens) (P78368 whole entry, looked up, canonical isoform): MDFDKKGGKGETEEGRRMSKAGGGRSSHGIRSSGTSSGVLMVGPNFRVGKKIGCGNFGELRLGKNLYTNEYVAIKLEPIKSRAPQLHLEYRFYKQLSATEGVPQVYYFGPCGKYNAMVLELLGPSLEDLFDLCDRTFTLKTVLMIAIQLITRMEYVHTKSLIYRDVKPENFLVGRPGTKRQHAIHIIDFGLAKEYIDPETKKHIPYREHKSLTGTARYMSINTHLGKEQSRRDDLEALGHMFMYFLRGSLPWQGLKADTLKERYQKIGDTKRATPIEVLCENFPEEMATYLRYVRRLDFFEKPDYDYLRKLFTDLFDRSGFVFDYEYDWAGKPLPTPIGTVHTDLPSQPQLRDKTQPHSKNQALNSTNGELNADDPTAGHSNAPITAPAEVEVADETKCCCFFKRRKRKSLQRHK

[15] = molecular target: T3, Myosin light chain kinase 2, skeletal/cardiac muscle; assay: Inhibition of full length recombinant human N-terminal GST-tagged MLCK expressed in baculovirus expression system by lantha screen kinase binding assay; how it was run: as §1
[16] = molecular target: T4, Epidermal growth factor receptor (Homo sapiens, UniProt P00533); assay: Inhibition of recombinant human GST-tagged EGFR expressed in baculovirus expression system at 1 uM by lantha screen kinase binding assay relative to control; how it was run: as §1
T4 sequence (P00533 whole entry, canonical isoform): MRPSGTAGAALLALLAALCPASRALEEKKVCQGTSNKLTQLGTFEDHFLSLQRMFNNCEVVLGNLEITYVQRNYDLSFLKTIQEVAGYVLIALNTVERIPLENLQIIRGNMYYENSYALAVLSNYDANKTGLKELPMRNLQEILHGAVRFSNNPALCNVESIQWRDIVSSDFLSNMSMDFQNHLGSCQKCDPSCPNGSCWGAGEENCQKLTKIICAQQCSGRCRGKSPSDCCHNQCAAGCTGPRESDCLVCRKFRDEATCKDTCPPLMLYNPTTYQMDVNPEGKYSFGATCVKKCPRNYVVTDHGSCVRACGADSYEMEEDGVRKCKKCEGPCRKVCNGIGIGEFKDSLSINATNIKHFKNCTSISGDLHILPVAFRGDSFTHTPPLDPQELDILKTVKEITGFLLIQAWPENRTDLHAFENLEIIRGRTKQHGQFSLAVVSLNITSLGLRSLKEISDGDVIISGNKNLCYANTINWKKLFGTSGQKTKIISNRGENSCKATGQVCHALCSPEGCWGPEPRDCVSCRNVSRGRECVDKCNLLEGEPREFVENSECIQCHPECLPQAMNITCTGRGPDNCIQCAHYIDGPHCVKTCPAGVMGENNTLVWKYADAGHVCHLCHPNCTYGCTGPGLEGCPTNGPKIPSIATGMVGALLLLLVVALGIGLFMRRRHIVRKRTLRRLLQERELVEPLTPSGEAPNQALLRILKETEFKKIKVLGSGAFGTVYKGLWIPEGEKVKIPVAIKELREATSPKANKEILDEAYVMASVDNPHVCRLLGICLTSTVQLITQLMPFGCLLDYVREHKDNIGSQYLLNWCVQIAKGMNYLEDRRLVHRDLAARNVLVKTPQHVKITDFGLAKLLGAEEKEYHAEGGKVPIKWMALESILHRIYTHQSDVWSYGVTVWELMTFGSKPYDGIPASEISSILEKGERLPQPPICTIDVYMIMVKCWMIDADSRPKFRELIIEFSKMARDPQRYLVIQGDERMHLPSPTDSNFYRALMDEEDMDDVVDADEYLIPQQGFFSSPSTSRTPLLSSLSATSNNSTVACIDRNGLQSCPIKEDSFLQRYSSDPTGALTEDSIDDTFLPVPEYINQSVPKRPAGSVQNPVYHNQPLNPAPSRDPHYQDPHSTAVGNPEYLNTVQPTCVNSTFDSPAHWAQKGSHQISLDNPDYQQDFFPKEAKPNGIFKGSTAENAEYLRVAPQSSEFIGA

[17] = molecular target: Casein kinase I isoform gamma-2 (Homo sapiens) (UniProt P78368); assay: Inhibition of full length recombinant human His-tagged CSNK1G2 expressed in baculovirus expression system at 5 uM by lantha screen kinase binding assay relative to control; how it was run: as §1
[18] = molecular target: T2, Cyclin-dependent kinase 5/CDK5 activator 1 (Homo sapiens); assay: Inhibition of full length recombinant human GST-tagged, His-tagged CDK5/p25 expressed in baculovirus expression system at 5 uM by lantha screen kinase binding assay
[19] = molecular target: Dual specificity tyrosine-phosphorylation-regulated kinase 4 (Homo sapiens) (UniProt Q9NR20); assay: Inhibition of full length recombinant human GST-tagged DYRK4 expressed in baculovirus expression system at 5 uM by lantha screen kinase binding assay relative to control
[20] = molecular target: Dual specificity protein kinase CLK2 (Homo sapiens) (UniProt P49760); assay: Inhibition of recombinant human GST-tagged CLK2 expressed in baculovirus expression system at 5 uM by lantha screen kinase binding assay relative to control; how it was run: as §1
[21] = molecular target: Mitogen-activated protein kinase kinase kinase 9 (Homo sapiens) (UniProt P80192); assay: Inhibition of recombinant human GST-tagged MAP3K9 expressed in baculovirus expression system at 5 uM by lantha screen kinase binding assay relative to control; how it was run: as §1
[22] = molecular target: T3, Myosin light chain kinase 2, skeletal/cardiac muscle; assay: Inhibition of full length recombinant human N-terminal GST-tagged MLCK expressed in baculovirus expression system at 5 uM by lantha screen kinase binding assay relative to control; how it was run: as §1
[23] = molecular target: Casein kinase I isoform delta (Homo sapiens) (UniProt P48730); assay: Inhibition of full length recombinant human GST-tagged CSNK1D expressed in baculovirus expression system at 5 uM by lantha screen kinase binding assay relative to control
[24] = molecular target: Glycogen synthase kinase-3 beta (Homo sapiens) (UniProt P49841); assay: Inhibition of full length recombinant human His-tagged GSK3beta expressed in baculovirus expression system at 5 uM by lantha screen kinase binding assay relative to control; how it was run: as §1
[25] = molecular target: T4, Epidermal growth factor receptor; assay: Inhibition of recombinant human GST-tagged EGFR expressed in baculovirus expression system at 5 uM by lantha screen kinase binding assay relative to control; how it was run: as §1
[26] = molecular target: Myosin light chain kinase, smooth muscle (Homo sapiens) (UniProt Q15746); assay: Inhibition of recombinant human GST-tagged MYLK expressed in baculovirus expression system at 5 uM by lantha screen kinase binding assay relative to control; how it was run: as §1
[27] = molecular target: Homeodomain-interacting protein kinase 1 (Homo sapiens) (UniProt Q86Z02); assay: Inhibition of recombinant human N-terminal GST-tagged HIPK1 expressed in baculovirus expression system at 5 uM by lantha screen kinase binding assay relative to control; how it was run: as §1
[28] = molecular target: Casein kinase I isoform epsilon (Homo sapiens) (UniProt P49674); assay: Inhibition of full length recombinant human His-tagged CSNK1E expressed in baculovirus expression system at 5 uM by lantha screen kinase binding assay relative to control
Chain of Casein kinase I isoform epsilon (Homo sapiens) (P49674 whole entry, looked up, canonical isoform): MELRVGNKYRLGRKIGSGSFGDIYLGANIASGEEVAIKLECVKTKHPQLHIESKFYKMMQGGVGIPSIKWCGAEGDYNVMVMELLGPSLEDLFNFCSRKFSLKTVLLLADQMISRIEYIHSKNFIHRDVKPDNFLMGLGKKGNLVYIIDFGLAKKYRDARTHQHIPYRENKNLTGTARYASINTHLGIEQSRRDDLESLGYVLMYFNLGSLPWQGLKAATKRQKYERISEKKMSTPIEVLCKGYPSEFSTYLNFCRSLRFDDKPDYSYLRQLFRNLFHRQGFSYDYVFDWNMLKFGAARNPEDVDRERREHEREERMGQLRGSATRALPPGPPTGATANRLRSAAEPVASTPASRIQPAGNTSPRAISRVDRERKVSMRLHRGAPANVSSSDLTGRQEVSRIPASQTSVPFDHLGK

[29] = molecular target: Casein kinase I isoform gamma-3 (Homo sapiens) (UniProt Q9Y6M4); assay: Inhibition of full length recombinant human GST-tagged CSNK1G3 expressed in baculovirus expression system at 5 uM by lantha screen kinase binding assay relative to control
[30] = molecular target: Proto-oncogene tyrosine-protein kinase ROS (Homo sapiens) (UniProt P08922); assay: Inhibition of recombinant human GST-tagged ROS1 expressed in baculovirus expression system at 5 uM by lantha screen kinase binding assay relative to control; how it was run: as §1
[31] = molecular target: Mitogen-activated protein kinase 8 (Homo sapiens) (UniProt P45983); assay: Inhibition of full length recombinant human His-tagged MAPK8 expressed in baculovirus expression system at 5 uM by lantha screen kinase binding assay relative to control; how it was run: as §1

Stability [1]: Stable
inhibition [2]: 19%
Compound: CC1C/C(=C\c2ccc3c(c2)CCO3)C(=O)O1 (stereo unspecified)

inhibition [3]: 3%
inhibition [4]: 19%
inhibition [5]: 89%
inhibition [6]: 2%
inhibition [7]: 10%
inhibition [8]: 84%
inhibition [9]: 97%
inhibition [10]: 6%
inhibition [11]: 95%
inhibition [12]: inactive
inhibition [13]: 35%
inhibition [14]: 43%
IC50 [15]: 157 nM
inhibition [16]: inactive
Compound: O=C1NC(=S)S/C1=C\c1ccc2ncccc2c1

inhibition [17]: inactive
inhibition [18]: inactive
inhibition [19]: inactive
inhibition [20]: 65%
inhibition [21]: inactive
inhibition [22]: 12%
inhibition [23]: inactive
inhibition [24]: 8%
inhibition [25]: inactive
inhibition [26]: inactive
inhibition [27]: inactive
inhibition [28]: inactive
inhibition [29]: inactive
inhibition [30]: inactive
inhibition [31]: 14%
Compound: O=C1NC(=S)S/C1=C\c1ccc2ncsc2c1
